In brackets after ≈: the same amount, converted by molar mass.
What was measured:
[1] = tested on: Human immunodeficiency virus 1; test: Antiviral activity against rilpivirine resistant HIV1 harboring reverse transcriptase E138K mutant assessed as inhibition of viral infection in human TZM-bl cells measured after 1 day by luciferase reporter gene assay; assay type: functional, organism-based; conditions: Human immunodeficiency virus 1, TZM-bl, 24 h
[2] = tested on: Human immunodeficiency virus 1; test: Antiviral activity against HIV1 NL4-3 assessed as inhibition of viral infection in human TZM-bl cells measured after 1 day by luciferase reporter gene assay; assay type: functional, organism-based; conditions: Human immunodeficiency virus 1, NL4-3, TZM-bl, 24 h
[3] = tested on: Human immunodeficiency virus 1; test: Resistance index, ratio of EC50 for rilpivirine resistant HIV1 harboring reverse transcriptase E138K mutant infected in human TZM-bl cells to EC50 for HIV1 NL4-3 infected in human TZM-bl cells; assay type: functional
[4] = tested on: Human immunodeficiency virus 1; test: Resistance index, ratio of EC50 for […] resistant HIV1 A17 harboring reverse transcriptase K103N/Y181C double mutant infected in human MT2 cells to EC50 for HIV1 3B infected in human MT2 cells; assay type: functional
In short: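 Fold change is EC50 against A17 (K103N/Y181C) divided by EC50 against IIIB. Both are from the MT-2 assay: 100 TCID50 virus, overnight exposure to compound, then compound-free medium, and day-4 p24 ELISA.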

[5] = Cytotoxicity against human TZM-bl cells assessed as reduction in cell viability after 1 day by CytoTox-Glo assay; assay type: cell-based; conditions: for CC50 at 24 h: TZM-bl cells; for CC50: tzm, 24 h
In short: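 TZM-bl cells exposed to graded compound concentrations for 1 day, run in parallel with the antiviral assay. Viability read by CytoTox-Glo following the manufacturer's protocol.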

[6] = n-octanol-water partition coefficient, logP of compound at pH 7.4 stirred for 24 hrs followed by overnight incubation by HPLC analysis; assay type: physicochemical
[7] = Metabolic stability in human liver microsomes assessed as parent compound remaining at 1 uM incubated for 30 mins in presence of NADPH by LC-MS analysis; assay type: ADME; conditions: read-out: Stability
In short: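 Compound at 1 µM final with 0.1 mg/mL human liver microsomes, 5 mM MgCl2, 1.0 mM NADPH in 0.1 M potassium phosphate pH 7.4 at 37 °C. Parent measured by LC-MS/MS (MRM, ESI).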

Liver microsome = test: Half life in human liver microsomes at 1 uM by LC-MS analysis; assay type: ADME
In short: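 Compound at 1 µM final with 0.1 mg/mL human liver microsomes, 5 mM MgCl2, 1.0 mM NADPH in 0.1 M potassium phosphate pH 7.4 at 37 °C. Quenched with ice-cold acetonitrile at 0, 5, 15, 30 and 45 min, in duplicate. Parent measured by LC-MS/MS (MRM, ESI).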

[8] = tested on: Human immunodeficiency virus 1; test: Antiviral activity against HIV1 3B infected in human MT2 cells measured on day 4 post infection by p24 ELISA method; assay type: functional, organism-based; conditions: Human immunodeficiency virus 1, 3B, MT2, 96 h
[9] = Selectivity index, ratio of CC50 for human TZM-bl cells to EC50 for HIV1 3B infected in human MT2 cells; assay type: toxicity, cell-based
[10] = Aqueous solubility in pH 7.4 phosphate buffer at 10 mg/ml after 4 hrs by UV-HPLC method; assay type: physicochemical; conditions: pH 7.4, 4 h
[11] = Aqueous solubility in 0.01 M Hcl at pH 2 at 10 mg/ml after 4 hrs by UV-HPLC method; assay type: physicochemical; conditions: buffer, pH 2, 4 h
[12] = tested on: Human immunodeficiency virus 1; test: Antiviral activity against […] resistant HIV1 A17 harboring reverse transcriptase K103N/Y181C double mutant infected in human MT2 cells measured on day 4 post infection by p24 ELISA method; assay type: functional, organism-based; conditions: Human immunodeficiency virus 1, A17, MT2, 96 h
In short: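 MT-2 cells (10^4 per well) were infected with 100 TCID50 of IIIB or A17 in RPMI 1640 with 10% FBS, with or without graded compound concentrations, overnight. Medium was then replaced with compound-free medium. On day 4, supernatant was mixed with an equal volume of 5% Triton X-100 and p24 was quantified by ELISA. EC50 was calculated from percent inhibition of p24 production.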

Structure (SMILES)	EC50 [1] [µM]	EC50 [2] [µM]	Ratio EC50 [3]	Ratio EC50 [4]	CC50 at 24 h [5] [µM]	logD at 24 h [6]	remaining at 0.5 h, 1 µM [7] [%]	t1/2 (Liver microsome) [h]	CC50 [5] [µM]	EC50 [8] [µM]	Ratio CC50/EC50 [9]	solubility [10] [µg/mL]	solubility [11] [µg/mL]	EC50 [12] [µM]
COCc1cc(N)c(Nc2ccc(C#N)cc2)cc1Oc1c(C)cc(CCC#N)cc1C	0.0133	0.00145	9.2	0.9	> 200	3.25	90.8	3.85	–	–	–	–	–	–
CC(=O)OCc1cc(N)c(Nc2ccc(C#N)cc2)cc1Oc1c(C)cc(CCC#N)cc1C	0.0391	0.0033	12	3.4	–	2.84	3	0.17	44.8	–	–	–	–	–
Cc1cc(CCC#N)cc(C)c1Oc1cc(Nc2ccc(C#N)cc2)c(N)cc1C(=O)NC1CC1	0.0221	0.002	11	–	–	2.61	63.2	–	121	0.00958	12630	1.94 (≈ 4.17 µM)	141 (≈ 303 µM)	–
CCOCc1cc(N)c(Nc2ccc(C#N)cc2)cc1Oc1c(C)cc(CCC#N)cc1C	0.0884	0.0143	6.2	12	–	–	–	–	194	0.00376	51596	–	–	0.0466
CNC(=O)c1cc(N)c(Nc2ccc(C#N)cc2)cc1Oc1c(Br)cc(CCC#N)cc1OC	0.0125	0.00558	2.2	14	–	3.16	75.7	2.32	52.4	0.0021	24952	3.38 (≈ 6.5 µM)	25.8 (≈ 49.6 µM)	0.0293
Cc1cc(CCC#N)cc(C)c1Oc1cc(Nc2ccc(C#N)cc2)c(N)cc1C(=O)NC(C)C	–	0.0726	–	–	–	–	–	–	184	0.0477	3857	–	–	–
Cc1cc(CCC#N)cc(C)c1Oc1ccc(N)c(Nc2ccc(C#N)cc2)c1	0.113	0.016	7.1	–	> 200	–	–	–	–	0.0116	> 17241	–	–	–
Cc1cc(CCC#N)cc(C)c1Oc1cc(Nc2ccc(C#N)cc2)c(N)cc1COC(=O)C1CC1	0.0233	0.00163	14	–	–	2.51	4.18	0.195	42.2	0.0232	1818	1.64 (≈ 3.41 µM)	1.24 (≈ 2.58 µM)	–
Cc1cc(CCC#N)cc(C)c1Oc1cc(Nc2ccc(C#N)cc2)c(N)cc1C(=O)N(C)C	0.0117	0.00616	1.9	45	–	2.86	72.2	1.65	38.2	0.00159	24025	1.08 (≈ 2.38 µM)	65.1 (≈ 144 µM)	0.0722
COC(=O)c1cc(N)c(Nc2ccc(C#N)cc2)cc1Oc1c(Br)cc(CCC#N)cc1OC	0.00998	0.00519	1.9	–	–	2.85	81.5	2.32	10.1	< 0.000122	> 82787	0.2 (≈ 0.384 µM)	1.73 (≈ 3.32 µM)	–
COC(=O)c1cc(N)c(Nc2ccc(C#N)cc2)cc1Oc1c(OC)cc(CCC#N)cc1OC	–	0.102	–	–	–	–	–	–	128	0.329	389	–	–	–
Cc1cc(CCC#N)cc(C)c1Oc1cc(Nc2ccc(C#N)cc2)c(N)cc1Br	0.0652	0.00326	–	–	–	> 5	58.3	0.833	84.8	0.00049	–	0.12 (≈ 0.26 µM)	0.25 (≈ 0.542 µM)	0.0139
Cc1cc(CCC#N)cc(C)c1Oc1cc(Nc2ccc(C#N)cc2)c(N)cc1CN1CCN(C)CC1	–	0.115	–	–	–	–	–	–	–	–	–	–	–	–
CNC(=O)OCc1cc(N)c(Nc2ccc(C#N)cc2)cc1Oc1c(C)cc(CCC#N)cc1C	0.0938	0.016	5.8	–	–	–	–	–	46.8	0.00832	5625	–	–	–
CNC(=O)c1cc(N)c(Nc2ccc(C#N)cc2)cc1Oc1c(OC)cc(CCC#N)cc1OC	–	0.178	–	–	–	–	–	–	42.6	0.137	311	–	–	–
Cc1cc(CCC#N)cc(C)c1Oc1cc(Nc2ccc(C#N)cc2)c(N)cc1CNC1CC1	0.0257	0.00053	48	–	–	3.69	78.4	1.65	25.5	0.00625	4080	13.6 (≈ 30.1 µM)	276 (≈ 611 µM)	–
Cc1cc(CCC#N)cc(C)c1Oc1cc(Nc2ccc(C#N)cc2)c(N)cc1CN(C)C	0.0234	0.00273	8.6	1.1	–	2.52	93.3	3.85	23.8	0.00216	11019	23.4 (≈ 53.2 µM)	260 (≈ 591 µM)	0.00246
Cc1cc(/C=C/C#N)cc(C)c1Nc1ccnc(Nc2ccc(C#N)cc2)n1 [RILPIVIRINE]	–	–	–	–	> 30	> 5	80.2	1.93	–	–	–	–	–	–

Source: ChEMBL document CHEMBL3808367, “Novel HIV-1 Non-nucleoside Reverse Transcriptase Inhibitor Agents: Optimization of Diarylanilines with High Potency against Wild-Type and Rilpivirine-Resistant E138K Mutant Virus” (J Med Chem, 2016)
